From ChEMBL document CHEMBL1152539, “Synthesis and evaluation of bioactive naphthoquinones from the Brazilian medicinal plant, Tabebuia avellanedae” (Bioorg Med Chem, 2009)
Values after ≈ are worked out from the molar mass of the structure shown.

What was measured:
Bacillus mycoides = assay: Antimicrobial activity against Bacillus mycoides ATCC 11778 after 24 hrs by broth dilution method; type: functional; details: ATCC 11778, 24 h
Method in brief: (§1)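 Modified NCCLS broth dilution. A 50 µL aliquot of bacterial cells (10⁶/mL in 0.85% NaCl) was added to 1 mL Mueller-Hinton broth containing compound over a 0.1–100 range.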

Bacillus subtilis = assay: Antimicrobial activity against Bacillus subtilis NBRC3134 after 24 hrs by broth dilution method; type: functional; details: NBRC3134, 24 h; method in brief: as §1
Staphylococcus aureus = assay: Antimicrobial activity against Staphylococcus aureus NBRC13276 after 24 hrs by broth dilution method; type: functional; details: NBRC13276, 24 h; method in brief: as §1
Raji [1] = assay: Inhibition of 12-O-tetradecanoylphorbol-13-acetate-induced EBV-early antigen activation in human Raji cells assessed as EA induction at 1000 molar ratio after 48 hrs by immunofluorescence technique relative to 12-O-tetradecanoylphorbol-13-acetate; type: cell-based; details: human gammaherpesvirus 4
Method in brief: (§2)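 Raji cells were incubated for 48 h at 37 °C in medium with n-butyric acid (4 mM), TPA (32 pmol) and graded amounts of test compound. Smears were stained for EBV-EA by indirect immunofluorescence, and positive cells were counted among at least 500 cells. Assays were run in triplicate. Activity was expressed relative to the n-butyric acid plus TPA control, set as 100%.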

Raji [2] = assay: Inhibition of 12-O-tetradecanoylphorbol-13-acetate-induced EBV-early antigen activation in human Raji cells assessed as EA induction at 10 molar ratio after 48 hrs by immunofluorescence technique relative to 12-O-tetradecanoylphorbol-13-acetate; type: cell-based; parameters: scale not given: the % may be the effect or the level left; details: human gammaherpesvirus 4; method in brief: as §2
MCF7 = assay: Antiproliferative activity against human MCF7 cells after 72 hrs by trypan blue exclusion assay; type: functional, cell-based; details: MCF7, 72 h
Method in brief: (§3)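 Cells were kept in DMEM with 10% fetal serum and exposed to four concentrations of compound for 72 h at 37 °C in humidified 5% CO₂. They were then stained with 0.25% trypan blue for 20 min, and viable cells were counted by light microscopy. IC₅₀ was derived from separate experiments run in triplicate.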

[3] = Inhibition of 12-O-tetradecanoylphorbol-13-acetate-induced EBV-early antigen activation in human Raji cells after 48 hrs by immunofluorescence technique; type: cell-based, human gammaherpesvirus 4; method in brief: as §2
[4] = Cytotoxicity against human Raji cells assessed as cell viability at 1000 molar ratio after 48 hrs by trypan blue staining; type: cell-based; details: read-out: Activity
Method in brief: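 Raji cells were exposed for 48 h at 37 °C to n-butyric acid (4 mM), TPA (32 pmol) and test compound, as in the EBV-EA induction setup. Viability of the treated cells was then measured by trypan blue staining.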

A549 = assay: Antiproliferative activity against human A549 cells after 72 hrs by trypan blue exclusion assay; type: functional, cell-based; details: A549, 72 h; method in brief: as §3
Raji [5] = assay: Inhibition of 12-O-tetradecanoylphorbol-13-acetate-induced EBV-early antigen activation in human Raji cells assessed as EA induction at 100 molar ratio after 48 hrs by immunofluorescence technique relative to 12-O-tetradecanoylphorbol-13-acetate; type: cell-based; parameters: scale not given: the % may be the effect or the level left; details: human gammaherpesvirus 4; method in brief: as §2
Raji [6] = assay: Inhibition of 12-O-tetradecanoylphorbol-13-acetate-induced EBV-early antigen activation in human Raji cells assessed as EA induction at 500 molar ratio after 48 hrs by immunofluorescence technique relative to 12-O-tetradecanoylphorbol-13-acetate; type: cell-based; parameters: scale not given: the % may be the effect or the level left; details: human gammaherpesvirus 4; method in brief: as §2
PC-3 = assay: Antiproliferative activity against human PC3 cells after 72 hrs by trypan blue exclusion assay; type: functional, cell-based; details: PC-3, 72 h; method in brief: as §3
[7] = Cytotoxicity against human Raji cells assessed as cell viability at 500 molar ratio after 48 hrs by trypan blue staining; type: cell-based; details: read-out: Activity
Method in brief: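 Raji cells incubated 48 h at 37 °C in medium containing n-butyric acid (4 mM), TPA (32 pmol) and various amounts of test compound, as part of the EBV-EA activation inhibition assay. Viability of the treated cells was then assayed by trypan blue staining.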

Pseudomonas aeruginosa = assay: Antimicrobial activity against Pseudomonas aeruginosa NBRC13275 after 24 hrs by broth dilution method; type: functional; details: NBRC13275, 24 h; method in brief: as §1
Escherichia coli = assay: Antimicrobial activity against Escherichia coli ATCC 11775 after 24 hrs by broth dilution method; type: functional; details: ATCC 11775, 24 h; method in brief: as §1
[8] = Anticancer activity against DMBA/TPA-induced skin cancer in mouse assessed as number of papillomas per mouse at 85 nmol administered before TPA challenge measured after 20 weeks; type: functional
Method in brief: (§4)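 Mouse two-stage skin model: DMBA 390 nmol in 0.1 mL acetone applied topically by pipet. One week later, the same skin site was painted with test compound (85 nmol in acetone) or acetone alone, 60 min before TPA (1.7 nmol). Tumor response was scored as the average number of papillomas per mouse and the percentage of mice bearing papillomas.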

Saccharomyces cerevisiae [9] = assay: Antimicrobial activity against Saccharomyces cerevisiae NBRC10114 after 3-5 days by broth dilution method; details: NBRC10114, 3-5 days
[10] = Anticancer activity against DMBA/TPA-induced skin cancer in mouse assessed as incidence of papilloma at 85 nmol administered before TPA challenge measured after 15 weeks; type: functional; method in brief: as §4
Hepatocyte = assay: Antiproliferative activity against human hepatocytes after 72 hrs by trypan blue exclusion assay; type: cell-based; method in brief: as §3
Penicillium expansum [11] = assay: Antimicrobial activity against Penicillium expansum NBRC8800 after 3-5 days by broth dilution method; details: NBRC8800, 3-5 days
[12] = Anticancer activity against DMBA/TPA-induced skin cancer in mouse assessed as incidence of papilloma at 85 nmol administered before TPA challenge measured after 10 weeks; type: functional; method in brief: as §4
[13] = Antiproliferative activity against human SVCT-M12 cells after 72 hrs by trypan blue exclusion assay; type: cell-based; details: SVCT-M12, 72 h; method in brief: as §3
Paecilomyces variotii [14] = assay: Antimicrobial activity against Paecilomyces variotii NBRC4855 after 24 hrs by broth dilution method; type: functional; details: NBRC4855, 24 h
Candida albicans [15] = assay: Antimicrobial activity against Candida albicans NBRC1060 after 3-5 days by broth dilution method; details: NBRC1060, 3-5 days
Naganishia albida [16] = assay: Antimicrobial activity against Cryptococcus albidus NBRC0378 after 24 hrs by broth dilution method; type: functional; details: NBRC0378, 24 h
[17] = Antiproliferative activity against human skin fibroblast after 72 hrs by trypan blue exclusion assay; type: cell-based; method in brief: as §3
[18] = Antiproliferative activity against human Hs888Lu cells after 72 hrs by trypan blue exclusion assay; type: cell-based; method in brief: as §3
Aspergillus fumigatus [19] = assay: Antimicrobial activity against Aspergillus fumigatus NBRC4400 after 24 hrs by broth dilution method; type: functional; details: NBRC4400, 24 h
Salmonella enteritidis = assay: Antimicrobial activity against Salmonella enteritidis OPS10 after 24 hrs by broth dilution method; type: functional, Salmonella enterica subsp. enterica serovar Enteritidis; details: Salmonella enterica, OPS10, 24 h; method in brief: as §1
[20] = Anticancer activity against DMBA/TPA-induced skin cancer in mouse assessed as incidence of papilloma at 85 nmol administered before TPA challenge measured after 20 weeks; type: functional; method in brief: as §4
Aspergillus fumigatus [21] = assay: Antimicrobial activity against Aspergillus fumigatus NBRC4400 after 3-5 days by broth dilution method; details: NBRC4400, 3-5 days
Paecilomyces variotii [22] = assay: Antimicrobial activity against Paecilomyces variotii NBRC4855 after 3-5 days by broth dilution method; details: NBRC4855, 3-5 days
Saccharomyces cerevisiae [23] = assay: Antimicrobial activity against Saccharomyces cerevisiae NBRC10114 after 24 hrs by broth dilution method; type: functional; details: NBRC10114, 24 h
Naganishia albida [24] = assay: Antimicrobial activity against Cryptococcus albidus NBRC0378 after 3-5 days by broth dilution method; details: NBRC0378, 3-5 days
Candida albicans [25] = assay: Antimicrobial activity against Candida albicans NBRC1060 after 24 hrs by broth dilution method; type: functional; details: NBRC1060, 24 h
Penicillium expansum [26] = assay: Antimicrobial activity against Penicillium expansum NBRC8800 after 24 hrs by broth dilution method; type: functional; details: NBRC8800, 24 h

MIC (Bacillus mycoides) | MIC (Bacillus subtilis) | MIC (Staphylococcus aureus) | IC50 (MCF7) | IC50 [3] | IC50 (A549) | IC50 (PC-3) | MIC (Pseudomonas aeruginosa) | MIC (Escherichia coli) | MIC (Saccharomyces cerevisiae [9]) | MIC (Penicillium expansum [11]) | MIC (Candida albicans [15]) | MIC (Salmonella enteritidis) | Compound | EA induction relative to TPA control (Raji [1]) | Activity (Raji [2]) | viability at 48 h, 1000 molar ratio [4] | Activity (Raji [5]) | Activity (Raji [6]) | EC50 [13] | EC50 [18] | also measured
1.56 µg/mL (≈ 4.67 µM) | 0.39 µg/mL (≈ 1.17 µM) | 0.39 µg/mL (≈ 1.17 µM) |  |  |  |  |  |  |  |  |  |  | CC1(C)S[C@@H]2[C@H](NC(=O)Cc3ccccc3)C(=O)N2[C@H]1C(=O)O [PENICILLIN G] |  |  |  |  |  |  |  | 
 |  |  | 9.96 µM | 210 mol ratio/32 pmol TPA | 4.21 µM | 1.13 µM |  |  |  |  |  |  | CC1(C)CCC2=C(O1)c1ccccc1C(=O)C2=O [LAPACHONE] | 4.7% | 73.1% | 50% | 50.4% | 21.7% |  |  | 
0.78 µg/mL (≈ 3.02 µM) | 0.78 µg/mL (≈ 3.02 µM) | 3.13 µg/mL (≈ 12.1 µM) | 0.51 µM | 33.2 mol ratio/32 pmol TPA | 0.78 µM |  | > 100 µg/mL | > 100 µg/mL | 3.13 µg/mL (≈ 12.1 µM) | 25 µg/mL (≈ 96.8 µM) | 25 µg/mL (≈ 96.8 µM) | > 100 µg/mL | C[C@H](O)c1cc2c(o1)C(=O)c1cccc(O)c1C2=O | 0% | 50% | 60% | 16.9% | 4.4% | 3.36 µM | 5.51 µM | Activity [8]: 3.9; Activity [10]: 47%; EC50 (Hepatocyte): 11.1 µM; Activity [12]: 7%; MIC (Paecilomyces variotii [14]): 25 µg/mL (≈ 96.8 µM); MIC (Naganishia albida [16]): 1.56 µg/mL (≈ 6.04 µM); EC50 [17]: 11.1 µM; MIC (Aspergillus fumigatus [19]): 12.5 µg/mL (≈ 48.4 µM); Activity [20]: 67%
1.56 µg/mL (≈ 6.04 µM) | 1.56 µg/mL (≈ 6.04 µM) | 6.25 µg/mL (≈ 24.2 µM) | 2.61 µM | 271 mol ratio/32 pmol TPA | 4.31 µM | 1.57 µM | > 100 µg/mL | > 100 µg/mL |  | 50 µg/mL (≈ 194 µM) | 25 µg/mL (≈ 96.8 µM) | > 100 µg/mL | C[C@H](O)c1cc2c(o1)C(=O)c1c(O)cccc1C2=O | 7.4% | 80.5% | 60% | 58.2% | 26.5% | 14.6 µM | 14.6 µM | MIC (Aspergillus fumigatus [21]): 25 µg/mL (≈ 96.8 µM); MIC (Paecilomyces variotii [22]): 50 µg/mL (≈ 194 µM); MIC (Saccharomyces cerevisiae [23]): 3.13 µg/mL (≈ 12.1 µM); MIC (Naganishia albida [24]): 1.56 µg/mL (≈ 6.04 µM)
0.78 µg/mL (≈ 3.04 µM) | 1.56 µg/mL (≈ 6.09 µM) | 1.56 µg/mL (≈ 6.09 µM) | 0.78 µM | 37.2 mol ratio/32 pmol TPA | 2 µM | 0.84 µM | > 100 µg/mL | > 100 µg/mL | 1.56 µg/mL (≈ 6.09 µM) |  |  | > 100 µg/mL | CC(=O)c1cc2c(o1)C(=O)c1cccc(O)c1C2=O | 0% | 56% | 60% | 23.7% | 7.1% | 7.7 µM | 7.7 µM | MIC (Candida albicans [25]): > 100 µg/mL; MIC (Aspergillus fumigatus [21]): 100 µg/mL (≈ 390 µM); MIC (Paecilomyces variotii [22]): 100 µg/mL (≈ 390 µM); MIC (Penicillium expansum [26]): 50 µg/mL (≈ 195 µM); MIC (Naganishia albida [24]): 1.56 µg/mL (≈ 6.09 µM)

Compound | MIC (Bacillus mycoides) | MIC (Bacillus subtilis) | MIC (Staphylococcus aureus) | IC50 (MCF7) | IC50 [3] | IC50 (A549) | IC50 (PC-3) | MIC (Pseudomonas aeruginosa) | MIC (Escherichia coli) | MIC (Saccharomyces cerevisiae [9]) | MIC (Penicillium expansum [11]) | MIC (Candida albicans [15]) | MIC (Salmonella enteritidis) | EA induction relative to TPA control (Raji [1]) | Activity (Raji [2]) | viability at 48 h, 1000 molar ratio [4] | Activity (Raji [5]) | Activity (Raji [6]) | EC50 [13] | EC50 [18] | also measured
CC(C)=CCC1=C(O)C(=O)c2ccccc2C1=O [LAPACHOL] |  |  |  | 10.2 µM | 311 mol ratio/32 pmol TPA | 4.78 µM | 1.97 µM |  |  |  |  |  |  | 8.9% | 86.6% | 50% | 65.2% | 32.8% |  |  | viability at 48 h, 500 molar ratio [7]: 60%
